{"data": "Results gathered from unrelated publications", "target": "Insulin receptor (INSR, Homo sapiens, UniProt P06213)", "note": "Compare with care: the assays were run in different laboratories."}
{"Compound": "Nc1ncc(-c2nc(N3CCOCC3)nc(N3CCOCC3)n2)c(C(F)F)n1", "test": "cell-free assay, competition with immobilised ligand", "conditions": "10 µM", "endpoint": "remaining binding", "value": "50%"}
{"Compound": "C#Cc1n[nH]c2c(-c3cn([C@@H](C)c4ccccn4)c(=O)[nH]c3=O)cc(F)cc12", "test": "enzyme activity, inhibitor", "conditions": "0.1 µM", "endpoint": "inhibition", "value": "9%"}
{"Compound": "Cc1nn(C)cc1-c1nc2c(N3CCN(Cc4ccc(Cl)cc4)CC3)c(Cl)cnc2[nH]1", "test": "binding, competition with immobilised ligand", "conditions": "1 µM", "endpoint": "remaining binding", "value": "100%"}
{"Compound": "Cn1cc(-c2cccc(N3CCc4c(sc5c4CC(C)(C)C5)C3=O)c2CO)cc(Nc2ccncn2)c1=O", "test": "enzyme activity, inhibitor", "conditions": "1 µM", "endpoint": "inhibition", "value": "6%"}
{"Compound": "O=c1[nH]c2ccccc2n1C1CCN(Cc2ccc(-c3[nH]c4cc5ncnc5cc4nc3-c3ccccc3)cc2)CC1", "test": "cell-free assay", "conditions": "0.5 µM", "endpoint": "remaining signal", "value": "102%"}
{"Compound": "Cn1cc(-c2cc(F)cc(N3CCn4c(cc5c4CCCC5)C3=O)c2CO)cc(Nc2ccc(N3CCN(C4COC4)CC3)cn2)c1=O", "test": "enzyme activity, inhibitor", "conditions": "0.1 µM", "endpoint": "inhibition", "value": "8%"}
{"Compound": "CC(C)(C)c1cc(C=C(C#N)C#N)cc(Br)c1O", "test": "enzyme activity, inhibitor", "conditions": "0.5 µM", "endpoint": "remaining activity", "value": "105%"}
{"Compound": "C#Cc1n[nH]c2c(-c3cn([C@@H](C)c4ccccc4)c(=O)[nH]c3=O)cc(F)cc12", "test": "enzyme activity, inhibitor", "conditions": "0.1 µM", "endpoint": "inhibition", "value": "7.7%"}
{"Compound": "COc1ncccc1-c1cnn2ccc(N3CCN(C(=O)OC(C)C)CC3)nc12", "test": "binding, competition with immobilised ligand", "conditions": "1 µM", "endpoint": "remaining binding", "value": "95%"}
{"Compound": "Cc1ncc(C)n2nc(/C=C/c3nc(N4CCCC4)cc(N4CCOCC4)n3)nc12", "test": "enzyme activity, inhibitor", "conditions": "10 µM", "endpoint": "inhibition", "value": "37%"}
{"Compound": "Cn1cncc1[C@@](O)(COc1ccc(C#N)cc1-c1ccc(OC(F)(F)F)cc1)c1ccc(C#N)cc1", "test": "cell-free assay, competition with immobilised ligand", "conditions": "1 µM", "endpoint": "remaining binding", "value": "84%"}
{"Compound": "C[C@H](C(=O)N[C@H]1COc2ccccc2[C@@H]1S(C)(=O)=O)c1ccc(F)cc1", "test": "enzyme activity, inhibitor", "conditions": "10 µM", "endpoint": "inhibition", "value": "-14%"}
{"Compound": "N#CC1(c2ccccn2)CCN(Cc2cc(C(=O)O)c(=O)n3ccccc23)CC1", "test": "cell-free assay, competition with immobilised ligand", "conditions": "1 µM", "endpoint": "remaining binding", "value": "74%"}
{"Compound": "O=C(Nc1cccnn1)N1CCN([C@@H]2CCOc3cc(C(F)(F)F)ccc32)CC1", "test": "enzyme activity, inhibitor", "conditions": "20 µM", "endpoint": "inhibition", "value": "14%"}
{"Compound": "c1ccc(C(NCCNC(c2ccccc2)c2ccccc2)c2ccccc2)cc1", "test": "enzyme activity, inhibitor", "conditions": "10 µM", "endpoint": "inhibition", "value": "-6%"}
